From ChEMBL document CHEMBL1131197, “5'-substituted adenosine analogs as new high-affinity partial agonists for the adenosine A1 receptor” (J Med Chem, 1998)

How the values were obtained:
Adenosine receptor A1 [1] = biological target: T1, Adenosine receptor A1 (Rattus norvegicus, UniProt P25099); test: Effective concentration for [35S]GTP-gamma-S, binding to adenosine A1 receptor in rat brain membranes; type: functional, cell membranes
T1 sequence (P25099 whole entry): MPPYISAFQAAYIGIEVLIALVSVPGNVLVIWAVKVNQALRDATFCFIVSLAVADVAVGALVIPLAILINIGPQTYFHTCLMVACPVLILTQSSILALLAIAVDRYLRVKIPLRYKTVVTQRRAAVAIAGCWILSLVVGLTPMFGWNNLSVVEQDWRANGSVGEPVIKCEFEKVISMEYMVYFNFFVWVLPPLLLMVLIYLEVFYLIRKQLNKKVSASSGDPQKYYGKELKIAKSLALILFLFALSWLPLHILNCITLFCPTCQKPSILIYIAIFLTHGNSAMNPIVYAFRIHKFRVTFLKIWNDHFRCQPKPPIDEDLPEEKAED
Summary of the method: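 Stimulation of [35S]GTPγS binding in rat brain membranes (same preparation as binding); nonspecific binding defined with 10 µM unlabeled GTPγS.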

Adenosine receptor A1 [2] = biological target: T1, Adenosine receptor A1; test: Binding affinity against adenosine A1 receptor using [3H]DPCPX in rat cortical membranes in the absence of GTP; type: cell membranes
Summary of the method: (§1)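 Rat cortical membranes, pre-incubated with 2 units/mL ADA at 37 °C before storage; protein by BCA. Nonspecific binding defined with 10 µM R-PIA. Line 1 run without GTP, line 2 with 1 mM GTP. Ki values are means of three independent experiments in duplicate unless otherwise noted.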

Adenosine receptor A1 [3] = biological target: T1, Adenosine receptor A1; test: Binding affinity against adenosine A1 receptor using [3H]DPCPX in rat cortical membranes in the presence of GTP.; type: cell membranes; summary of the method: as §1
[4] = biological target: T2, Adenosine receptor A1 (Rattus norvegicus) (UniProt P25099); test: Intrinsic activity for maximum stimulation of [35S]GTP-gamma-S, binding to adenosine A1 receptor in rat brain membranes; type: functional, cell membranes
T2 sequence (whole entry): T1 sequence (P25099 whole entry)
Summary of the method: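 Rat brain membranes incubated with the agonist and [35S]GTPγS; nonspecific binding defined with 10 μM unlabelled GTPγS. Read-out is the maximal level of G protein activation by [35S]GTPγS binding, given ± SEM, with EC50 derived from the stimulation curves; n = 3-9.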

Adenosine receptor A2a = Adenosine receptor A2a (Rattus norvegicus, UniProt P30543); test: Binding affinity against Adenosine A2A receptor using [3H]-CGS- 21680 as the radioligand in rat striatal membranes; type: cell membranes, Striatum, Membrane
Chain of Adenosine receptor A2a (P30543 whole entry): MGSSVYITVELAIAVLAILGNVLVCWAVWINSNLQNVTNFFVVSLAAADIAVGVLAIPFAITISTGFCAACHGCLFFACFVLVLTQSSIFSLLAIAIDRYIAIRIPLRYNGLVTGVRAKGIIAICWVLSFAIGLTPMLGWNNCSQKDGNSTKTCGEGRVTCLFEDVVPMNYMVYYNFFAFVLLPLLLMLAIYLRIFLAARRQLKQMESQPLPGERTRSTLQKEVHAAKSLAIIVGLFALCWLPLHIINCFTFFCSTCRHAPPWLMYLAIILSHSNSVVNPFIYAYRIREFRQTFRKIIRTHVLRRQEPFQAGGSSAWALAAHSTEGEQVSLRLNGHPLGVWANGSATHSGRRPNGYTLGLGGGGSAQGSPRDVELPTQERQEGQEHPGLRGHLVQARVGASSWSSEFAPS

Row | SMILES | EC50 (Adenosine receptor A1 [1]) | Ki (Adenosine receptor A1 [2]) | Ki (Adenosine receptor A1 [3]) | Activity [4] | Ki (Adenosine receptor A2a)
1 | CSC[C@H]1O[C@@H](n2cnc3c(NC4CCCC4)ncnc32)[C@H](O)[C@@H]1O | 99 nM | 59 nM | 199 nM | 40.2% | 13500 nM
2 | CNC[C@H]1O[C@@H](n2cnc3c(NC4CCCC4)ncnc32)[C@H](O)[C@@H]1O | 1330 nM | 440 nM | 2600 nM | 96.4% | 45500 nM
3 | CCNC[C@H]1O[C@@H](n2cnc3c(NC4CCCC4)ncnc32)[C@H](O)[C@@H]1O |  | 2410 nM | 8560 nM |  | 42500 nM
4 | OC[C@H]1O[C@@H](n2cnc3c(NC4CCCC4)ncnc32)[C@H](O)[C@@H]1O |  |  |  | 100% | 
5 | CCCNC[C@H]1O[C@@H](n2cnc3c(NC4CCCC4)ncnc32)[C@H](O)[C@@H]1O | 13900 nM | 4640 nM | 14300 nM | 73% | 14500 nM
6 | CCCSC[C@H]1O[C@@H](n2cnc3c(NC4CCCC4)ncnc32)[C@H](O)[C@@H]1O | 384 nM | 76 nM | 222 nM | 84.1% | 18800 nM
7 | C[Se]C[C@H]1O[C@@H](n2cnc3c(NC4CCCC4)ncnc32)[C@H](O)[C@@H]1O | 225 nM | 76 nM | 166 nM | 50.3% | 11300 nM

The remaining lines, values ahead:

Row | EC50 (Adenosine receptor A1 [1]) | Ki (Adenosine receptor A1 [2]) | Ki (Adenosine receptor A1 [3]) | Activity [4] | Ki (Adenosine receptor A2a) | SMILES
8 | 127 nM | 45 nM | 130 nM | 65.6% | 19000 nM | CCSC[C@H]1O[C@@H](n2cnc3c(NC4CCCC4)ncnc32)[C@H](O)[C@@H]1O
9 | 26 nM | 9.5 nM | 61.5 nM | 88% | 8750 nM | O[C@@H]1[C@H](O)[C@@H](CCl)O[C@H]1n1cnc2c(NC3CCCC3)ncnc21
10 | 189 nM | 41 nM | 149 nM | 85.3% | 10300 nM | CC(C)CSC[C@H]1O[C@@H](n2cnc3c(NC4CCCC4)ncnc32)[C@H](O)[C@@H]1O
